Assay results: ChEMBL document CHEMBL3580559, “Antimalarial 5,6-Dihydro-α-pyrones from Cryptocarya rigidifolia: Related Bicyclic Tetrahydro-α-Pyrones Are Artifacts1” (J Nat Prod, 2015)

Experiments:
A2780 = experiment: Antiproliferative activity against human A2780 cells assessed as inhibition of cell growth incubated for 2 days by alamar blue assay; format: cell-based; conditions: A2780, 48 h
Plasmodium falciparum = experiment: Antimalarial activity against chloroquine/mefloquine-resistant Plasmodium falciparum Dd2 incubated for 72 hrs by SYBR green I-based fluorescence assay; format: functional, organism-based; conditions: Dd2, 72 h
Outline: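 Parasite growth of P. falciparum Dd2 (chloroquine/mefloquine-resistant) measured after 72 h compound treatment with the SYBR green I-based fluorescence assay; artemisinin run as positive control; IC50 values reported.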

Row | SMILES | IC50 (A2780) [µM] | IC50 (Plasmodium falciparum) [µM]
1 | CCCCCCCCCCCCC[C@@H](O)C[C@H]1CC=CC(=O)O1 | > 10 | 9.2
2 | CCCCCCCCCCCCCCC[C@@H](O)C[C@H](O)C[C@H]1CC=CC(=O)O1 | > 10 | 5.8
3 | CCCCCC/C=C\CCCCCCC[C@@H](O)C[C@H]1CC=CC(=O)O1 | 8.6 | 5.5
4 | CCCCCCCC/C=C\CCCCCCC[C@H](O)C[C@H]1CC=CC(=O)O1 | > 10 | 7.4
5 | CCCCCCCC(O)CCCCCCC/C=C/[C@H](O)C[C@H]1CC=CC(=O)O1 (stereo partly drawn) | > 10 | 9
6 | CCCCCCCC/C=C\CCCCCC(O)CC1C[C@H]2C[C@H](CC(=O)O2)O1 (stereo partly drawn) | > 10 | 4
7 | CCCCCCCCCCC/C=C\CCCCCCCC1C[C@H]2C[C@H](CC(=O)O2)O1 (stereo partly drawn) | > 10 | 6
8 | CCCCCCCCCCCCC(O)CC1C[C@H]2C[C@H](CC(=O)O2)O1 (stereo partly drawn) | > 10 | > 10
9 | CCCCCCCCCCCCCCC[C@@H](O)C[C@H]1C[C@H]2C[C@H](CC(=O)O2)O1 | > 10 | > 10
10 | CCCCCC/C=C\CCCCCCC[C@@H]1C[C@H]2C[C@H](CC(=O)O2)O1 | > 10 | > 10
11 | CCCCCCCC(O)CCCCCCC/C=C/[C@H]1C[C@H]2C[C@H](CC(=O)O2)O1 (stereo partly drawn) | > 10 | > 10
12 | C[C@@H]1CC[C@H]2[C@@H](C)C(=O)O[C@@H]3O[C@@]4(C)CC[C@@H]1[C@]32OO4 [ARTEMISININ] | – | 0.007
